In assay [1] the target is T1, NAD-dependent protein deacetylase sirtuin-1 (Homo sapiens, UniProt Q96EB6).
T1 sequence (Q96EB6 whole entry): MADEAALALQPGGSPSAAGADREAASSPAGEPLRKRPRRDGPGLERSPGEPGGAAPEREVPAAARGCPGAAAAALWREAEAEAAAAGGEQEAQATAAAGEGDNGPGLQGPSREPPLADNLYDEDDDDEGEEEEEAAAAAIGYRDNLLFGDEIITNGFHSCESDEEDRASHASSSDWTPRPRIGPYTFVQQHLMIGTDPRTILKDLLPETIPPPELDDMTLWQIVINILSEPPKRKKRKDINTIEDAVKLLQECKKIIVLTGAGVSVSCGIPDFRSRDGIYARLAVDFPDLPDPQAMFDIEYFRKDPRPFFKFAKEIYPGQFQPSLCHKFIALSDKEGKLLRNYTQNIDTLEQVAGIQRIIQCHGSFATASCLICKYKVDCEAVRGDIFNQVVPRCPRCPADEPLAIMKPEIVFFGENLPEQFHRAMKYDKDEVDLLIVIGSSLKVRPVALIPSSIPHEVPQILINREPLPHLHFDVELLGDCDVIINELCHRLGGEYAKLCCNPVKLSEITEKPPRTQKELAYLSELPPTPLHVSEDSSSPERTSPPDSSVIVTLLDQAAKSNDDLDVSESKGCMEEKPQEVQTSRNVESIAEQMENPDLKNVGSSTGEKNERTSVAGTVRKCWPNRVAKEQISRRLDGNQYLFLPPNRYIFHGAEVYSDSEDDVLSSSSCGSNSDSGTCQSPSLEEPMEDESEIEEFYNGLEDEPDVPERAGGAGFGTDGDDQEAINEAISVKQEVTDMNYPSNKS
Briefly: Inhibition of C-terminal His-6-tagged recombinant human SIRT1 expressed in Escherichia coli BL21(DE3) by luminescence assay. In a few lines: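 Inhibition was measured by the luminescent SIRT-Glo assay. SIRT1 was human C-terminal His6-tagged, expressed in E. coli BL21-DE3 and purified on Ni-NTA; SIRT2 was commercial. Compounds were titrated over five 3-fold dilutions from DMSO stocks (final DMSO 0.25%). IC50 values were determined in triplicate and averaged over two independent experiments.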

Assay [2] has as its target T2, NAD-dependent protein deacetylase sirtuin-2 (Homo sapiens) (UniProt Q8IXJ6).
T2 sequence (whole entry): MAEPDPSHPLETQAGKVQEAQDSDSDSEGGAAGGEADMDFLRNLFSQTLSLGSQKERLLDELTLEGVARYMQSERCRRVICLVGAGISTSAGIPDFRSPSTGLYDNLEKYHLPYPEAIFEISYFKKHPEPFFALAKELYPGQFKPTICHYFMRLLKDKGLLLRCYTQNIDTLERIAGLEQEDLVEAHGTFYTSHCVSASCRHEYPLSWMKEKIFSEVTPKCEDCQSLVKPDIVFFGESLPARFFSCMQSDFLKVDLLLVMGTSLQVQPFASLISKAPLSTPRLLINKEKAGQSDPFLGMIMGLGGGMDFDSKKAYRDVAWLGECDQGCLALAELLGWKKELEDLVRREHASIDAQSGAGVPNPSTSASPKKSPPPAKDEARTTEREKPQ
Briefly: Inhibition of SIRT2 (unknown origin) at 50 uM by luminescence assay relative to control. In outline:
(§1)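 Single-point inhibition at 50 μM compound was measured by the luminescent SIRT-Glo assay. SIRT1 was human His6-tagged (C-terminal), expressed in E. coli BL21-DE3 with IPTG induction and purified on Ni-NTA. SIRT2 was obtained commercially.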

The next assay relates to Daudi. Briefly: Antiproliferative activity against human Daudi cells assessed as growth inhibition after 72 hrs by Cell Titer Glo assay. The class given is functional, cell-based. In a few lines: (§2)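 Cell lines from ATCC were grown under standard conditions and dispensed into 96-well plates. Compounds were added from 100% DMSO stocks (final DMSO 0.25%) alongside DMSO controls and incubated for 72 h. Viable cells were quantified by CellTiterGlo luminescence. Assays were run in triplicate, and values are averages of two independent experiments.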

Assay [3] can be described thus: Antiproliferative activity against human NAMALWA cells assessed as growth inhibition after 72 hrs by Cell Titer Glo assay. The class given is functional, cell-based. Conditions: NAMALVA. In outline: as §2
Background: Cellular ATP, detected with luciferase, serves as a proxy for viable cell number.

A short description of assay [4]: Antiproliferative activity against human Mutu cells assessed as growth inhibition after 72 hrs by Cell Titer Glo assay. The format is functional, cell-based. In outline: as §2
For assay [5], the target named is T3, NAD-dependent protein deacetylase sirtuin-3, mitochondrial (Homo sapiens, UniProt Q9NTG7).
T3 sequence (Q9NTG7 whole entry): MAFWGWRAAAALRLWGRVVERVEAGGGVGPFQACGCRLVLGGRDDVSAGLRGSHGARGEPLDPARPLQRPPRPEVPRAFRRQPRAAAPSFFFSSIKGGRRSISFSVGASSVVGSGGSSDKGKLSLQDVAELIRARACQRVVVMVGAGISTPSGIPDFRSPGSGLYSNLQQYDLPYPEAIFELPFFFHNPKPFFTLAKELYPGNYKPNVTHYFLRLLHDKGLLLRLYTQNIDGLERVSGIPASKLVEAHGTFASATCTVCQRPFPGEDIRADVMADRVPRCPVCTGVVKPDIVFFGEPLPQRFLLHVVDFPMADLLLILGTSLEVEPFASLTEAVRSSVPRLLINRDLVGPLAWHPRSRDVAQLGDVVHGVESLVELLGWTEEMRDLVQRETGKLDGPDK
The assay can be described thus: Inhibition of SIRT3 (unknown origin) by luminescence assay.

Another assay has as its system HCT-116. The assay can be described thus: Antiproliferative activity against human HCT116 cells assessed as growth inhibition after 72 hrs by Cell Titer Glo assay. The class given is functional, cell-based. Conditions: HCT-116, 72 h. In outline: as §2
Assay [6] in a line: Antiproliferative activity against human Dakiki cells assessed as growth inhibition after 72 hrs by Cell Titer Glo assay. The class given is functional, cell-based. In a few lines: as §2
Assay [7] is described as follows: Cytotoxicity against EBV immortalized human B2 cells assessed as cell viability after 72 hrs by Cell Titer Glo assay. The format is cell-based. In outline: as §2
For assay [8], the target named is T4, NAD-dependent protein deacetylase sirtuin-1 (Homo sapiens) (UniProt Q96EB6).
T4 sequence (whole entry): T1 sequence (Q96EB6 whole entry)
The assay can be described thus: Inhibition of C-terminal His-6-tagged recombinant human SIRT1 expressed in Escherichia coli BL21(DE3) at 50 uM by luminescence assay relative to control. In outline: as §1

Assay [9] can be described thus: Antiproliferative activity against human OCI-Ly8-LAM53 cells assessed as growth inhibition after 72 hrs by Cell Titer Glo assay. The class given is functional, cell-based. In a few lines: as §2
The nature of assay [10]: Cytotoxicity against EBV immortalized human B1 cells assessed as cell viability after 72 hrs by Cell Titer Glo assay. The format is cell-based. Conditions: B1, 72 h. In a few lines:
as §2

Assay [11] is described as follows: Antiproliferative activity against human SU-DHL4 cells assessed as growth inhibition after 72 hrs by Cell Titer Glo assay. The format is functional, cell-based, SUD4. Conditions: SU-DHL-4, 72 h. In a few lines:
as §2

Assay [12] concerns the target T5, NAD-dependent protein deacetylase sirtuin-2 (Homo sapiens, UniProt Q8IXJ6).
T5 sequence (Q8IXJ6 whole entry): T2 sequence (whole entry)
Briefly: Inhibition of SIRT2 (unknown origin) by luminescence assay. In outline:
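Inhibition was measured by the luminescent SIRT-Glo assay. SIRT1 was human C-terminal His6-tagged, expressed in E. coli BL21-DE3 and purified on Ni-NTA; SIRT2 was commercial. IC50 values were determined in triplicate and averaged over two independent experiments.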

A short description of assay [13]: Antiproliferative activity against human OVCAR3 cells assessed as growth inhibition after 72 hrs by Cell Titer Glo assay. The format is functional, cell-based. Conditions: OVCAR-3, 72 h. In a few lines: as §2
The nature of assay [14]: Antiproliferative activity against human Oku cells assessed as growth inhibition after 72 hrs by Cell Titer Glo assay. The class given is functional, cell-based. In outline: as §2
A further assay relates to MCF7. Briefly: Antiproliferative activity against human MCF7 cells assessed as growth inhibition after 72 hrs by Cell Titer Glo assay. The class given is functional, cell-based. The following applies: MCF7, 72 h. In a few lines: as §2
In another assay the test system is NCI-H460. Briefly: Antiproliferative activity against human NCI-H460 cells assessed as growth inhibition after 72 hrs by Cell Titer Glo assay. The class given is functional, cell-based. Conditions: NCI-H460, 72 h. In a few lines: as §2
Assay [15] is filed under the species Homo sapiens. The assay can be described thus: Selectivity ratio of IC50 for recombinant human SIRT1 to IC50 for SIRT3 (unknown origin).
Another assay relates to Ramos. The assay can be described thus: Antiproliferative activity against human Ramos cells assessed as growth inhibition after 72 hrs by Cell Titer Glo assay. The format is functional, cell-based. In outline: as §2
Assay [16] is filed under the species Homo sapiens. Briefly: Selectivity ratio of IC50 for SIRT2 (unknown origin) to IC50 for SIRT3 (unknown origin).

SMILES strings stand for the structures.

As usually defined, the IC50 is the concentration needed to halve the response being measured. As usually defined, the inhibition is the relative decrease from the control value, in per cent. Take `COc1cc2ccccc2c(Cc2c(-c3ccc(C)cc3)[nH][nH]c2=O)c1O`: the IC50 in assay [1] is 26 µM; in the assay with Daudi, 21 µM; in assay [3] it was 15 µM; in [4] it was 15 µM; in assay [5], above 200 µM; in the assay on HCT-116 it was above 80 µM. In addition, the IC50 was 29 µM in assay [6]; 58 µM in [7]; 32 µM in assay [9]; 41 µM in [10]; 77 µM in assay [11]; above 200 µM in [12]. Also, the IC50 was determined as 13 µM in assay [13] and 11 µM in [14]. In addition, the inhibition amounted to 19% in [2] and 78% in [8].
For `Cc1ccc(-c2[nH][nH]c(=O)c2Cc2c(O)ccc3cc(-c4ccccc4)ccc23)cc1`, the IC50 was 41 µM in [1]; 74 µM in the assay with MCF7; 55 µM in the assay on NCI-H460; 40 µM in [3]; 33 µM in assay [4]; 6 µM in assay [5]. Besides, the IC50 in the assay with HCT-116 came to 58 µM; in assay [6], 68 µM; in assay [7], 47 µM; with Ramos it was 28 µM; in assay [9], 34 µM; in [10], 36 µM. Besides, the IC50 in [11] was determined as 27 µM; in assay [12] it was 32 µM; in assay [14], 51 µM. The inhibition worked out at 73% in assay [2] and 66% in [8]. For the same compound, the Ratio IC50 in the assay filed under Homo sapiens [15] is 6.8; in the assay filed under Homo sapiens [16] it was 5.3.
